According to ChEMBL document CHEMBL1134325, “Diaminoindanes as microsomal triglyceride transfer protein inhibitors” (J Med Chem, 2001):

Key:
Canis familiaris [1] = experiment: Inhibition of plasma total cholesterol in the normolipidemic dogs after day 3 of oral administration of 5 mg/kg/day.; format: functional, Canis lupus familiaris
In short: (§1)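 Normolipidemic dogs dosed once daily for 4 days by oral gavage, compound suspended in cornstarch vehicle. Plasma sampled 24 h after dosing on days 0, 2, 3 and 4, assayed for triglycerides and total cholesterol (mg/dL). Mean percent inhibition versus day-0 level is given for treated dogs; n = 6 per group; significance by one-way ANOVA, p < 0.05.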

Rattus norvegicus [2] = experiment: Inhibition of total cholesterol in normolipidemic rats after 6 hr of 50 mg/kg oral dosing; format: functional
In short: (§2)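 Overnight-fasted normolipidemic rats received a single oral dose in cornstarch vehicle. Blood was drawn at 2, 6 and 24 h post-dose and assayed for triglycerides and total cholesterol, with free access to food after the 6 h sample. Value is mean percent inhibition versus a separate vehicle-treated group, unpaired t test p < 0.05, NS = no significant change, N = 6.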

Canis familiaris [3] = experiment: Inhibition of plasma total cholesterol in the normolipidemic dogs after day 2 of oral administration of 5 mg/kg/day.; format: functional, Canis lupus familiaris; in short: as §1
Canis familiaris [4] = experiment: Inhibition of plasma total triglycerides in the normolipidemic dogs after day 3 of oral administration of 10 mg/kg/day.; format: functional, Canis lupus familiaris
Canis familiaris [5] = experiment: Inhibition of plasma total cholesterol in the normolipidemic dogs after day 2 of oral administration of 10 mg/kg/day.; format: functional, Canis lupus familiaris; in short: as §1
Canis familiaris [6] = experiment: Inhibition of plasma total cholesterol in the normolipidemic dogs after day 4 of oral administration of 10 mg/kg/day. Values in the parentheses indicate mean percent inhibition for drug treated dogs.; format: functional, Canis lupus familiaris; in short: as §1
Canis familiaris [7] = experiment: Inhibition of plasma total triglycerides in the normolipidemic dogs after day 3 of oral administration of 5 mg/kg/day.; format: functional, Canis lupus familiaris
Canis familiaris [8] = experiment: Inhibition of plasma total triglycerides in the normolipidemic dogs after day 2 of oral administration of 10 mg/kg/day.; format: functional, Canis lupus familiaris; in short: as §1
Canis familiaris [9] = experiment: Inhibition of plasma total triglycerides in the normolipidemic dogs after day 4 of oral administration of 5 mg/kg/day.; format: functional, Canis lupus familiaris
Rattus norvegicus [10] = experiment: Inhibition of plasma triglycerides in normolipidemic rats after 2 hr of 50 mg/kg oral dosing; format: functional; in short: as §2
Canis familiaris [11] = experiment: Inhibition of plasma total cholesterol in the normolipidemic dogs after day 3 of oral administration of 10 mg/kg/day.; format: functional, Canis lupus familiaris; in short: as §1
Rattus norvegicus [12] = experiment: Inhibition of plasma triglycerides in normolipidemic rats after 24 hr of 10 mg/kg oral dosing; no significant change; format: functional, organism-based; parameters: dose 10 mg/kg; in short: as §2
Rattus norvegicus [13] = experiment: Inhibition of plasma triglycerides in normolipidemic rats after 24 h of 50 mg/kg oral dosing; no significant change; format: functional, organism-based; parameters: dose 50 mg/kg; in short: as §2
Rattus norvegicus [14] = experiment: Inhibition of total cholesterol in normolipidemic rats after 2 hr of 50 mg/kg oral dosing; format: functional; in short: as §2
Canis familiaris [15] = experiment: Inhibition of plasma total triglycerides in the normolipidemic dogs after day 2 of oral administration of 5 mg/kg/day.; format: functional, Canis lupus familiaris; in short: as §1
Canis familiaris [16] = experiment: Inhibition of plasma total triglycerides in the normolipidemic dogs after day 4 of oral administration of 10 mg/kg/day. Values in the parentheses indicate mean percent inhibition for drug treated dogs.; format: functional, Canis lupus familiaris
Canis familiaris [17] = experiment: Inhibition of plasma total triglycerides in the normolipidemic dogs after day 0 of oral administration of 5 mg/kg/day.; format: functional, Canis lupus familiaris; in short: as §1
Rattus norvegicus [18] = experiment: Inhibition of total cholesterol in normolipidemic rats after 6 hr of 10 mg/kg oral dosing; format: functional; in short: as §2
Rattus norvegicus [19] = experiment: Inhibition of total cholesterol in normolipidemic rats after 2 hr of 10 mg/kg oral dosing; format: functional; in short: as §2
Canis familiaris [20] = experiment: Inhibition of plasma total triglycerides in the normolipidemic dogs after day 0 of oral administration of 10 mg/kg/day.; format: functional, Canis lupus familiaris; in short: as §1
Canis familiaris [21] = experiment: Inhibition of plasma total cholesterol in the normolipidemic dogs after day 4 of oral administration of 5 mg/kg/day. Values in the parentheses indicate mean percent inhibition for drug treated dogs.; format: functional, Canis lupus familiaris; in short: as §1
Rattus norvegicus [22] = experiment: Inhibition of total cholesterol in normolipidemic rats after 24 hr of 10 mg/kg oral dosing; no significant change; format: functional, organism-based; parameters: dose 10 mg/kg; in short: as §2
[23] = target: T1, Microsomal triglyceride transfer protein large subunit (Homo sapiens, UniProt P55157); experiment: In vitro inhibitory activity against MTP using MTP transfer assay
T1 sequence (P55157 whole entry): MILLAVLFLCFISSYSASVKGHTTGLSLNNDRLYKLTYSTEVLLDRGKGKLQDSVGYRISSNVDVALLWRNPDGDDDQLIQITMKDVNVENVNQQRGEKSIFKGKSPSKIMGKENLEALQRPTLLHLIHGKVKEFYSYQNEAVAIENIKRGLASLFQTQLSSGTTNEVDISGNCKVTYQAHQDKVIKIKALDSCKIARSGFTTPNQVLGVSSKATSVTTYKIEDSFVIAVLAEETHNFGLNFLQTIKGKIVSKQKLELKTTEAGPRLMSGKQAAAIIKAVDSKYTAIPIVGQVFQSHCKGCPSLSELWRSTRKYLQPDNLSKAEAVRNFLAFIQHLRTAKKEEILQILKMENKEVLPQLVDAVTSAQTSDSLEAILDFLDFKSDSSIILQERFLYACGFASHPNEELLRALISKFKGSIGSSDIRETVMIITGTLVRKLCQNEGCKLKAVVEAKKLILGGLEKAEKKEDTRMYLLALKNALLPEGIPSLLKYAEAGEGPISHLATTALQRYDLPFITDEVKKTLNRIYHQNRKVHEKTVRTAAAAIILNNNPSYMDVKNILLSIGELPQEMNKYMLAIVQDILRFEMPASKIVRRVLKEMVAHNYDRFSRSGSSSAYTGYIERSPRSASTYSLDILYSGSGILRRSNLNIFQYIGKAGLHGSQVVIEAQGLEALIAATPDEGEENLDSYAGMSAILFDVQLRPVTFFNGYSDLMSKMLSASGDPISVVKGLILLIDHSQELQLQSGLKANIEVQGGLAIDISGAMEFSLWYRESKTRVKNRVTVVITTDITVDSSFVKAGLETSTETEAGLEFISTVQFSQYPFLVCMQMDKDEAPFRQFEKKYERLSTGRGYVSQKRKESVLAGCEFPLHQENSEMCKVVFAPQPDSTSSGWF

Rattus norvegicus [24] = experiment: Inhibition of plasma triglycerides in normolipidemic rats after 2 hr of 10 mg/kg oral dosing; format: functional; in short: as §2
Rattus norvegicus [25] = experiment: Inhibition of plasma triglycerides in normolipidemic rats after 6 hr of 50 mg/kg oral dosing; format: functional; in short: as §2
Canis familiaris [26] = experiment: Inhibition of plasma total cholesterol in the normolipidemic dogs after day 0 of oral administration of 10 mg/kg/day.; format: functional, Canis lupus familiaris; in short: as §1
Canis familiaris [27] = experiment: Inhibition of plasma total cholesterol in the normolipidemic dogs after day 0 of oral administration of 5 mg/kg/day.; format: functional, Canis lupus familiaris; in short: as §1
Rattus norvegicus [28] = experiment: Inhibition of total cholesterol in normolipidemic rats after 24 hr of 50 mg/kg oral dosing; format: functional; in short: as §2
Rattus norvegicus [29] = experiment: Inhibition of plasma triglycerides in normolipidemic rats after 6 hr of 10 mg/kg oral dosing; format: functional; in short: as §2

## Cc1cccc(C(=O)Nc2ccc3c(c2)C[C@@H](NCc2ccccn2)C3)c1-c1ccc(C(F)(F)F)cc1
Canis familiaris [1]
  Lipid level: <99 mg/dL
Rattus norvegicus [2]
  Reduction: 57%
Canis familiaris [3]
  Lipid level: <110 mg/dL
Canis familiaris [4]
  Lipid level: <27 mg/dL
Canis familiaris [5]
  Lipid level: <69 mg/dL
Canis familiaris [6]
  Lipid level: <36 mg/dL
Canis familiaris [7]
  Lipid level: 41 mg/dL
Canis familiaris [8]
  Lipid level: <26 mg/dL
Canis familiaris [9]
  Lipid level: 32 mg/dL
Rattus norvegicus [10]
  Reduction: 91%
Canis familiaris [11]
  Lipid level: <54 mg/dL
Rattus norvegicus [12]
  NS: no significant change
Rattus norvegicus [13]
  NS: no significant change
Rattus norvegicus [14]
  Reduction: 40%
Canis familiaris [15]
  Lipid level: 38 mg/dL
Canis familiaris [16]
  Lipid level: <23 mg/dL
Canis familiaris [17]
  Lipid level: 36 mg/dL
Rattus norvegicus [18]
  Reduction: 35%
Rattus norvegicus [19]
  Reduction: 34%
Canis familiaris [20]
  Lipid level: 46 mg/dL
Canis familiaris [21]
  Lipid level: <94 mg/dL
Rattus norvegicus [22]
  NS: no significant change
[23]
  IC50: 0.1 µM
Rattus norvegicus [24]
  Reduction: 86%
Rattus norvegicus [25]
  Reduction: 88%
Canis familiaris [26]
  Lipid level: 125 mg/dL
Canis familiaris [27]
  Lipid level: 130 mg/dL
Rattus norvegicus [28]
  Reduction: 29%
Rattus norvegicus [29]
  Reduction: 47%
